What was measured:
[1] = Tissue distribution of TDE in mice; conditions: oral 20 mg/kg TDE with 20 mg/kg IPT, 20 mg/kg ISP or 200 mg/kg AD extract, 1, 2 and 4 h; for accumulation of TDE in kidney vs TDE alone / accumulation of TDE in liver vs TDE alone: P < 0.05
mOatp1a1 = test: qRT-PCR of mOatp1a1 mRNA in liver of treated mice; type: in vivo; conditions: mice given 20 mg/kg TDE with 20 mg/kg IPT, ISP or 200 mg/kg AD extract, 4 h
hOAT3 = biological target: T1, hOAT3 (Homo sapiens, UniProt Q8TCC7); test: Inhibition of 3H-ES uptake in S2-hOAT3 cells; type: in vitro ADME; conditions: for inhibition of the activity of hOAT3: 100 μmol/L IPT, ISP, 100 μg/mL AD extract, substrate 3H-ES
T1 sequence (Q8TCC7 1-542): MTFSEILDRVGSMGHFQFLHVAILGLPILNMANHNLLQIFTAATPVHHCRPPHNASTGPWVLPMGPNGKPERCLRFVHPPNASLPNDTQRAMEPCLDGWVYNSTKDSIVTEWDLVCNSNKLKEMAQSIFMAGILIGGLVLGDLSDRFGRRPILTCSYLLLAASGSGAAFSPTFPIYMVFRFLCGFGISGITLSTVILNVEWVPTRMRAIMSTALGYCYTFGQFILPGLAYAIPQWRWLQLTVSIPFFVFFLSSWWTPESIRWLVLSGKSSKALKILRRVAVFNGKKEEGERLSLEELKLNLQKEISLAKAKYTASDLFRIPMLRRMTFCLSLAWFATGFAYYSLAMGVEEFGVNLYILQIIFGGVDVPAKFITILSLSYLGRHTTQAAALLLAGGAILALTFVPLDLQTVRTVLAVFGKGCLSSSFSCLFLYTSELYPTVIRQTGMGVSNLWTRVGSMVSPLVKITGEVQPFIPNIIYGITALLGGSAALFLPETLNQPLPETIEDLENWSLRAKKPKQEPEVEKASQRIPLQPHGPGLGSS
How it was run: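 Test compounds were made as DMSO stocks (20 mmol/L, or 10 mg/mL for extract) and diluted in PBS to a final DMSO below 0.5%. Cells were exposed at 37 °C to probe plus or minus test compound. The probe was 5 μmol/L ¹⁴C-PAH for 5 min (hOAT1) or 50 nmol/L ³H-estrone sulfate for 2 min (hOAT3, hOATP2B1). Screens used 100 μmol/L (extract 100 mg/L); IC50 came from varied concentrations. Cells were then given three cold DPBS washes, lysed in 0.1 mol/L NaOH and read by scintillation counting. Data are mean ± SD, n = 3.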

hOATP1B3 = biological target: T2, hOATP1B3 (Homo sapiens, UniProt Q9NPD5); test: Cellular uptake and kinetics in HEK293-hOATP1B3 vs Mock cells; type: in vitro ADME; conditions: 100 μmol/L, substrate if >2-fold of wild type
T2 sequence (Q9NPD5 1-702): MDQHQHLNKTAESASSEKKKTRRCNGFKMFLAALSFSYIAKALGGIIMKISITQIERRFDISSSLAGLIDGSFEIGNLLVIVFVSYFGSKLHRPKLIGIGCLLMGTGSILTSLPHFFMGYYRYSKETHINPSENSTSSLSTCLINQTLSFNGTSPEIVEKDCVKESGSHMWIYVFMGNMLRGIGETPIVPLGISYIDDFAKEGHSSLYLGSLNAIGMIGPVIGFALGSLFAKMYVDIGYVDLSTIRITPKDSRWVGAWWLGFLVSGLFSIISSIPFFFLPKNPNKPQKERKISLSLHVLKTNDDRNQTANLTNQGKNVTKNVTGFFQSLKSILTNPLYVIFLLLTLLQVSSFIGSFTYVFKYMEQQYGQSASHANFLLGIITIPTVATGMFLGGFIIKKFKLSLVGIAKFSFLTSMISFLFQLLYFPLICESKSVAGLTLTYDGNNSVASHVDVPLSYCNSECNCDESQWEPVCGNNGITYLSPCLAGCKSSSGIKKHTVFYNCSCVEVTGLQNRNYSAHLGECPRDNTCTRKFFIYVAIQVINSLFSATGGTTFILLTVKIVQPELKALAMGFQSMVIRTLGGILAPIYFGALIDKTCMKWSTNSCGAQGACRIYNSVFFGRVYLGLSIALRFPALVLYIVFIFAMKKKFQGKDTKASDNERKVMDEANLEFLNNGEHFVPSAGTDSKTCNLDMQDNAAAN
How it was run: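 Transfected cells and matching Mock cells were seeded at 2 × 10⁵ cells/mL and grown 2 days. After a DPBS (pH 7.4) wash and 10 min preincubation at 37 °C, cells took up 100 μmol/L test compound for 2–5 min at 37 °C. Uptake was stopped with three ice-cold DPBS washes, followed by methanol extraction and HPLC–MS. Values were normalised to BCA protein and compared with Mock.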

hOATP1B1 [2] = biological target: T3, hOATP1B1 (Homo sapiens, UniProt Q9Y6L6); test: Cellular uptake and kinetics in HEK293-hOATP1B1 vs Mock cells; type: in vitro ADME; conditions: 100 μmol/L
T3 sequence (Q9Y6L6 1-691): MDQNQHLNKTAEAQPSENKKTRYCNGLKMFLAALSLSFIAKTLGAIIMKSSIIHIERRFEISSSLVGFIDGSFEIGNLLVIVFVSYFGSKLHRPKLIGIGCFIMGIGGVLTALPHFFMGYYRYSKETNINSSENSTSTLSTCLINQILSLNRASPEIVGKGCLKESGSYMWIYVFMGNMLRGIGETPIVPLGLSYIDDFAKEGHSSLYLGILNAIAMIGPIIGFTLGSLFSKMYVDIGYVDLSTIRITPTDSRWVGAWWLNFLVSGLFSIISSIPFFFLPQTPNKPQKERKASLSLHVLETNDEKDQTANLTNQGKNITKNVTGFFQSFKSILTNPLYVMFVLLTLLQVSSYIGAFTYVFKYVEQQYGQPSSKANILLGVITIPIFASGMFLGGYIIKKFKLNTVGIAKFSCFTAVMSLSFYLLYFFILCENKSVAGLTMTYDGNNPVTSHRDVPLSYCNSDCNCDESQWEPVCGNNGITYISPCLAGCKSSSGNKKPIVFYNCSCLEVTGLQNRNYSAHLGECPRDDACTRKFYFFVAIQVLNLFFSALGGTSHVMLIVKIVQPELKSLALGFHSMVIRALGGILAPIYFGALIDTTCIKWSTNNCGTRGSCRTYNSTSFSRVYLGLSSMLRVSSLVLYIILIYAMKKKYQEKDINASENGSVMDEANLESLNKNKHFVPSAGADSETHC

hOATP1B1 [3] = biological target: T3, hOATP1B1; test: Inhibition of 3H-ES uptake in HEK293-hOATP1B1 cells; type: in vitro ADME; conditions: 100 μmol/L IPT, ISP; 100 μg/mL AD extract; substrate 3H-ES
How it was run: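 HEK293 cells stably overexpressing the human transporter, grown in DMEM with 10% FBS and penicillin/streptomycin at 5% CO₂, then seeded in 24-well plates and used at confluence. Cells incubated at 37 °C for 2 min with 50 nmol/L ³H-estrone sulfate, with or without test compound or extract; final DMSO below 0.5%. Stopped by three cold DPBS washes, lysed in 0.1 mol/L NaOH, and counted by liquid scintillation (DPM).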

mOatp1a4 = test: qRT-PCR of mOatp1a4 mRNA in liver of treated mice; type: in vivo; conditions: mice given 20 mg/kg TDE with 20 mg/kg IPT, ISP or 200 mg/kg AD extract, 4 h

CC(C)=CCOc1c2occc2cc2ccc(=O)oc12 [IPT, imperatorin]
concentration of TDE in blood vs TDE alone [1]: significantly enhanced
concentration of TDE in brain vs TDE alone [1]: significantly enhanced
accumulation of TDE in kidney vs TDE alone [1]: significantly decreased
accumulation of TDE in liver vs TDE alone [1]: significantly decreased
mRNA level of mOatp1a1 decreased to, compared to TDE alone (mOatp1a1): 22%
IC50 (hOAT3): 2.74 µM
inhibition of the activity of hOAT3 (hOAT3): significantly inhibited
accumulation in HEK293-hOATP1B3 vs HEK293 wild type (hOATP1B3): no significant differences
accumulation in hOATP1B1-overexpressed cell lines compared to wild type (hOATP1B1 [2]): could largely accumulate
inhibition to hOATP1B1 (hOATP1B1 [3]): weak or no inhibition
mRNA level of mOatp1a4 decreased to, compared to TDE alone (mOatp1a4): 36%

CC(C)=CCOc1c2ccoc2cc2oc(=O)ccc12 [ISP, isoimperatorin]
concentration of TDE in blood vs TDE alone [1]: significantly enhanced
concentration of TDE in brain vs TDE alone [1]: significantly enhanced
accumulation of TDE in kidney vs TDE alone [1]: significantly decreased
accumulation of TDE in liver vs TDE alone [1]: significantly decreased
mRNA level of mOatp1a1 decreased to, compared to TDE alone (mOatp1a1): 37%
IC50 (hOAT3): 11.7 µM
inhibition of the activity of hOAT3 (hOAT3): significantly inhibited
accumulation in HEK293-hOATP1B3 vs HEK293 wild type (hOATP1B3): no significant differences
accumulation in hOATP1B1-overexpressed cell lines compared to wild type (hOATP1B1 [2]): could largely accumulate
inhibition to hOATP1B1 (hOATP1B1 [3]): weak or no inhibition
mRNA level of mOatp1a4 decreased to, compared to TDE alone (mOatp1a4): 61%

— paper PMC7564327 (Acta Pharmaceutica Sinica. B, 2020)
